According to publication PMC10998571 (Proceedings of the National Academy of Sciences of the …, 2024):
No end group written: not given here.

Experiments:
HEK293 cells = assay: MTT assay; assay type: cell-based, human; conditions: FKC 5-50 µM, 24 h, absorbance at 560 nm, N = 4
TNFR1 [1] = biological target: T1, TNFR1 (Homo sapiens, UniProt P19438); assay: TNFR1 FRET biosensor; assay type: cell-based
T1 sequence (P19438 30-242) 1: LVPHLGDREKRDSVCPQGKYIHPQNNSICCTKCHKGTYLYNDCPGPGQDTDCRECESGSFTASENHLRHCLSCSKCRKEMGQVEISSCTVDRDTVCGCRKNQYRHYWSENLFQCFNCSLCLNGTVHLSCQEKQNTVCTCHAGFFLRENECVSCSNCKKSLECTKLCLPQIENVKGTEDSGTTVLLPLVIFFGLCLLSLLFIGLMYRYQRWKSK
T1 sequence (P19438 30-242) 2: T1 sequence (P19438 30-242) 1
Procedure, shortened: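 HEK293 cells transiently transfected (Lipofectamine 3000) with TNFR1ΔCD–GFP donor alone or with TNFR1ΔCD–RFP acceptor; donor-only served as the no-FRET control. Cells plated at 15,000 cells/well in 96-well plates and treated with PBS or test compound (5 to 50 µM) for 24 h. FRET read from fluorescence intensity; EC50 derived from the dose–response of FRET change.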

[2] = i.p. injection, mice; rhodamine fluorescence of tissue sections
[3] = system: IL-1β induced NF-κB activation in HEK293 cells; assay: IL-1β induced NF-κB activation; assay type: cell-based, human; conditions: IL-1β 50 ng/mL, 18 h, N = 4
Procedure, shortened: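 HEK293 cells co-transfected with an NF-κB-response-element Firefly luciferase reporter (1 μg) and a Renilla reporter (0.1 μg) using Lipofectamine 3000. After 24 h, 15,000 cells/well were incubated with PBS or test compound (5 to 50 µM), with or without IL-1β, for 18 h at 37 °C. Dual-Glo Firefly, then Stop & Glo Renilla, 15 min RT each. Firefly normalised to Renilla and to ligand-treated cells.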

IL-23 receptor = conditions: without affecting ligand binding; cited from earlier work
NF-κB activation = conditions: cited from earlier work
TNFR1 PLAD = assay: PLAD FRET biosensor; assay type: cell-based; conditions: HEK293 cells, 24 h; FKC 50 µM, ZAF 100 µM or co-treatment; N = 4
Procedure, shortened: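 PLAD FRET biosensor made by transient Lipofectamine 3000 transfection of HEK293 cells with donor-only or donor/acceptor FRET pair DNAs. Cells moved to 96-well plates at 15,000 cells/well and treated with PBS (negative control), test compound and/or zafirlukast for 24 h before fluorescence intensity readout.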

TNFR1 [4] = biological target: T1, TNFR1; conditions: 37 (ZAF); ref 55 (Pep4-19); cited from earlier work
TNFR1/TNF = assay: Co-IP of TNFR1 and TNF; assay type: binding; conditions: co-IP with His-tagged TNF beads, overnight 4 °C; FKC 50 µM or etanercept
Procedure, shortened: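 Ni-NTA agarose beads loaded with His-tagged human TNF for 4 h at 4 °C and washed with PBS. […] Samples were analysed by Western blotting, with equal bead-bound TNF and input TNFR1 as pull-down controls.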

In the case of FKCRRWQWRMKK-NH2 [FKC], the “toxicity in HEK293 cells” value (HEK293 cells) is reported as “does not have any toxic effect in HEK293 cells” and the EC50 (TNFR1 [1]) is reported as 25 µM.

With “Rho-FKCRRWQWRMKK-NH2 [rhodamine-conjugated FKC]” the “localization in liver, kidney, and lung” value [2] was “localization of FKC in all tissues”.

With “IL-1β: cytokine that binds IL-1 receptor to stimulate NF-κB activation (MedChemExpress, Cat# HY-P7028)” the “NF-κB activation relative to basal level (IL-1β)” value [3] was 10 fold.

For TEEEQQLY [compound 2305], the “inhibition of IL-23 signaling” value (IL-23 receptor) is given as “noncompetitively inhibit IL-23 signaling”.

For VQRWLIVWRIRK-NH2 [IDR], the “inhibition of NF-κB activation (earlier reports)” value (NF-κB activation) is given as “inhibit NF-κB activation”.

For `COc1cc(C(=O)NS(=O)(=O)c2ccccc2C)ccc1Cc1cn(C)c2ccc(NC(=O)OC3CCCC3)cc12` [ZAF, zafirlukast], the “FRET change of the PLAD biosensor” value (TNFR1 PLAD) is listed as “reduced FRET in the PLAD biosensor” and the “extent of inhibition of TNFR1 signaling” value (TNFR1 [4]) is listed as “only exhibited partial inhibition”.

For etanercept, the “effect on receptor–ligand interaction” value (TNFR1/TNF) was “disrupting receptor–ligand interaction”.
